ARFGAP1 inh = inhibits rat ARF GTPase activating protein 1 | Q62848 | Arfgap1-stimulated ARF1 GTP hydrolysis, GDP FP detection | inhibition, % at 16.5 µM | actives 0.26% (n = 360,000) | AID 651572;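 active = inhibition above a per-plate limit, mean inhibition of low control wells plus 3 SD, cut at about 25% in these data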;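 also: 0% = DMSO wells with enzyme and 100% = wells lacking Arfgap1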
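Assay system: Rat Arfgap1 GAP domain (His6, aa 1-136), purified enzyme | Buffer or medium: HEPES 25 mM pH 7.5, NaCl 150 mM, MgCl2, DTT | Schedule: GTP hydrolysis reaction 2 h at 25 °C | Signal: FP of antibody-bound GDP Alexa 633 tracer, ex 620/em 688 nm | Measure: Percent inhibition of Arfgap1-stimulated GTP hydrolysis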
sPLA2-III inh = Blocks human group III sPLA2 activity; Q9NZ20; QFRET BODIPY PC-A2 liposome hydrolysis, fluorescence; AID 743126; actives 0.56% (n = 370,000); inhibition, % at 12.2 µM;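 active = inhibition above mean plus 3 SD of compounds lying within the high and low control bounds, cut at about 19% in these data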;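 also: 0% = median of test compound wells and 100% = no enzyme DMSO wells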
PLCg1 inh = inhibitors of human phospholipase C gamma1. P19174. purified PLC-gamma1, fluorogenic substrate, fluorescence. inhibition, % at 12.2 µM. actives 0.84% (n = 370,000). AID 720700; in the data active = inhibition above about 9.5%
PLC-beta3 inh = PLC-beta3 (human) inhibition, primary screen; Purified PLC-beta3, fluorogenic substrate, fluorescence; inhibition, % at 12.2 µM; actives 0.18% (n = 370,000); AID 720704; in the data active = inhibition above about 11%;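 also: 0% = median of compound wells on plate and 100% = full blocker control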
ASAP1 GAP inh = ASAP1 ArfGAP inhibition | Q9ULH1 | ASAP1-stimulated ARF1 GTP hydrolysis, GDP FP detection | inhibition, % at 16.5 µM | actives 0.19% (n = 360,000) | AID 624377; in the data active = inhibition above about 25%;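 also: 0% = vehicle with enzyme and substrate and 100% = no enzyme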
ASAP1 inh confirm = ASAP1 inhibition confirmed | shares compounds with ASAP1 GAP inh | ASAP1-stimulated Arf1 GTPase, GDP fluorescence polarization | inhibition, % at 16.5 µM | actives 37% (n = 620) | AID 624431;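 active = mean inhibition over triplicates exceeds the hit threshold derived for the earlier primary screening run, cut at about 25% in these data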
The depositor's hits bear a star; i = inactive; · = no result shown. This is a sample that favours compounds with a hit; in the whole collection about 1.9% have one here.

SMILES | ARFGAP1 inh | sPLA2-III inh | PLCg1 inh | PLC-beta3 inh | ASAP1 GAP inh | ASAP1 inh confirm
Cn1cccc1-c1nc2ccc(NC(=O)c3ccccc3)cc2[nH]1 | 20 | -2 | -15 | -15 | 10 | ·
Cc1cc(O)c(C(C)C)cc1NC(=O)Nc1ccc([N+](=O)[O-])cc1 | 6 | -4 | 4 | 4 | 14 | ·
O=C(O)CCCN1C(=O)/C(=C\C(Cl)=C\c2ccccc2)SC1=S | 0 | -5 | -4 | -7 | 33* | 61*
COc1ccc(/C=N/NC(=O)c2cc3c(ccc4ccccc43)o2)c(OC)c1 | 8 | 2 | -113 | -169 | 34* | 16
O=C(Nc1ccc(NC(=S)NC(=O)c2ccco2)cc1)c1ccc(Br)cc1 | 10 | 18 | -1 | 4 | 58* | 161*
CCOC(=O)[C@@]12CCCC=C1N(CCc1ccc(Cl)cc1)C(=O)[C@H]2CC(=O)NCC1CCCCC1 | · | -20 | 1 | 0 | · | ·
N#C/C(=C/c1ccc(N2CCCC2)c([N+](=O)[O-])c1)c1nc2ccccc2[nH]1 | -13 | 0 | -32 | -40 | 2 | ·
O=C(CSc1nnc(-c2cccc(Cl)c2)n1Cc1ccco1)c1ccc(F)cc1 | · | -52 | -1 | -1 | · | ·
Cc1cc(NC(=O)COc2ccccc2C)no1 | -11 | -3 | 3 | 4 | 7 | ·
COc1cccc(/C=C/c2nc(C#N)c(NCC(C)C)o2)c1 | 1 | 0 | i | i | 29* | 15
NC(=O)CN1C(=O)NC2(CCCc3ccccc32)C1=O (stereo not given) | 2 | 3 | 0 | -2 | 25* | 5
C=CCn1cnnc1SCC(=O)NCC1COc2ccccc2O1 (stereo not given) | 3 | -1 | -1 | -2 | 31* | 9
COc1ccc(Br)cc1C(=O)Nc1cccc(-c2nnc(-c3ccco3)o2)c1 | 3 | -2 | -1 | 0 | 72* | 37*
COC(=O)c1cc2c(c3c4cc(F)ccc4n(S(=O)(=O)c4cccc(C)c4)c13)C(=O)N(Cc1ccc(C(F)(F)F)cc1)C2 | 8 | 11 | -5 | -8 | -3 | ·
c1ccc(-c2ccc(C3=Nn4c(nnc4-c4ccccn4)SC3)cc2)cc1 | · | -10 | 0 | -3 | · | ·
CCCNC(=O)C1(C)CCN(Cc2ccc(-n3ccnc3)cc2)C1 (stereo not given) | 3 | 5 | 0 | 0 | 26* | 2
COc1ccc2cc(C(=O)Nc3ccc(F)cc3)sc(=O)c2c1OC | -5 | 0 | -2 | 0 | 26* | 22
CC(=O)NCCn1ccc2ccccc21 | 9 | 2 | -1 | -4 | 27* | 6
Cc1ccc(-c2cc(C(=O)N/N=C/c3c(C)nn(-c4ccccc4)c3C)n[nH]2)s1 | 17 | -10 | -3 | -4 | 26* | 34*
Fc1ccc(-c2n[nH]c(=S)n2-c2ccc3c(c2)OCCO3)cc1 | -1 | 15 | -3 | -6 | -1 | ·
CN1C(=O)C(=C2CCCCCC2)SC1=S | -10 | 1 | 1 | 5 | -8 | ·
Cn1cccc1C(=O)Nc1nc(-c2ccccn2)cs1 | 9 | -2 | -4 | -9 | 4 | ·
Cc1ccc(COC[C@H](CC(C)C)N2CCN(C(=O)c3cccc(C(F)(F)F)c3)CCC2=O)cc1 | 5 | 3 | 8 | 6 | 5 | ·
CC1(C)SC(=S)N(/N=C/c2ccc(O)cc2)C1N(O)C(=O)Nc1ccc([N+](=O)[O-])cc1 (stereo not given) | 0 | -27 | 5 | 9 | 25* | 15
Cc1c(C(=O)Nc2cccc(N(C)S(C)(=O)=O)c2)cccc1[N+](=O)[O-] | 8 | -4 | 14* | 14* | 5 | ·
SMILES | ARFGAP1 inh | sPLA2-III inh | PLCg1 inh | PLC-beta3 inh | ASAP1 GAP inh | ASAP1 inh confirm
CCCCn1c(-c2csc(C(C)C)c2)n[nH]c1=S | -5 | 3 | -4 | -3 | -26 | ·
COc1ccc(OC)c(C2SCCN2S(=O)(=O)c2cccc(C(F)(F)F)c2)c1 (stereo not given) | 1 | -8 | -4 | -5 | 25* | 8
COc1ccc(NC(=O)C2CCC(CNc3c(N4CCCCC4)c(=O)c3=O)CC2)cc1OC (stereo not given) | -8 | 7 | 1 | 5 | 3 | ·
O=C(C[n+]1cccc(C(=O)Nc2ccccc2)c1)c1ccc(Cl)cc1 | 3 | -3 | -8 | -13 | 25* | 4
CC(=O)C1(C(=O)NCc2ccccc2)CC(c2ccccc2C(F)(F)F)=NO1 (stereo not given) | · | -3 | -1 | 1 | · | ·
COc1cc(NC(=O)CSc2nc(C)cc(=O)[nH]2)cc(OC)c1 | · | 9 | 2 | 4 | · | ·
O=C(Nc1ccn(CCCN(CCCn2ccc(NC(=O)OCc3ccccc3)nc2=O)CCc2cc3ccccc3[nH]2)c(=O)n1)OCc1ccccc1 | 19 | -58 | 4 | 2 | 30* | 16
O=C(OCC(=O)c1ccc(Cl)cc1Cl)c1ccc2c(c1)C(=O)N(c1cccc3ncccc13)C2=O | -3 | 5 | 0 | -2 | 114* | ·
CCC[C@H](/C=C/C(=O)OC(C)(C)C)Sc1ccc(OC)cc1 | · | 4 | 2 | -1 | · | ·
CSCCNC(=O)C1(C)CCN1C(=O)CCc1ccccc1 (stereo not given) | -5 | 2 | 5 | 3 | 29* | 0
Oc1ccc(Cl)cc1-c1cc(-c2cccc(Br)c2)n[nH]1 | 20 | -60 | 7 | 3 | 28* | 27*
CS(=O)(=O)N(Cc1ccc(Cl)cc1)c1ccc(C(=O)NCc2ccccn2)cc1 | 7 | -12 | 2 | 4 | 31* | 9
COc1ccc(Cn2cc(CN3[C@@H](CC(C)C)COc4cccc(F)c4S3(=O)=O)nn2)cc1 | · | -3 | -2 | -1 | · | ·
CCOc1cc2c(C#N)c(N(CC)CC)nc(N)c2c(N)n1 | 20 | -6 | -44 | -64 | 33* | 9
COc1ccc(S[C@]2(C(=O)N3CCOCC3)CC(=O)N(c3ccc(Cl)cc3)[C@@H]2c2ccc(OC)cc2)cc1 | · | -5 | 3 | 0 | · | ·
Cc1ccc(NC(=O)C2=CC(c3cccs3)=NS(=O)(=O)N2C)cc1 | -12 | 9 | 2 | -5 | -6 | ·
COc1cc(C(=O)NNC(=O)c2ccc3c(c2)OCCO3)cc(OC)c1OC | 0 | 4 | -18 | -23 | 6 | ·
CC(=O)NC(C)c1cc(Cl)c2cccnc2c1O (stereo not given) | 8 | -2 | -8 | -9 | 4 | ·
O=C(CSc1nc(=O)n2ccccc2n1)N1CCC(Cc2ccccc2)CC1 | 14 | 7 | -1 | -8 | -6 | ·
Cc1ccc(-n2nc3c(c2NC(=O)c2ccco2)CS(=O)C3)cc1 (stereo not given) | -8 | -1 | 2 | -3 | 25* | -2
CC1CCC2(CCC(=O)N2CCCOC(=O)NC(C)(C)C)CC1 (stereo not given) | · | 18 | 2 | -3 | · | ·

From PubChem BioAssay
